Data on one compound can be found in ChEMBL document CHEMBL3227928, “Phosphonate analogue of 2'-deoxy-5-fluorouridylic acid” (J Med Chem, 1979).

The target in assay [1] is T1, Thymidylate synthase (Lactobacillus casei) (UniProt P00469).
T1 sequence (whole entry): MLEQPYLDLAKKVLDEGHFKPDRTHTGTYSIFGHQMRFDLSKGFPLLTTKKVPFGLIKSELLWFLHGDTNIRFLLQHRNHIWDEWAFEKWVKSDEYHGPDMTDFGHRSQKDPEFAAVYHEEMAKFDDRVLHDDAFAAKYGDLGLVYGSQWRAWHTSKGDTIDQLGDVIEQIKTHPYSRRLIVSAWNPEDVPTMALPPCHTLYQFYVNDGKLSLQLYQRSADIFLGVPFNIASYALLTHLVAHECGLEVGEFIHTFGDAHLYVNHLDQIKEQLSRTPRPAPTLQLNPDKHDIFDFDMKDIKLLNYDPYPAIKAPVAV
The assay can be described thus: Inhibition of Lactobacillus casei thymidylate synthetase using dUMP as substrate at 20 uM preincubated for 10 mins followed by substrate addition relative to control. Particulars: Lacticaseibacillus casei.

Assay [2] addresses T1, Thymidylate synthase (Lactobacillus casei). The assay can be described thus: Inhibition of Lactobacillus casei thymidylate synthetase using dUMP as substrate at 20 uM preincubated for 0 mins followed by substrate addition relative to control. The settings on record: Lacticaseibacillus casei.
Assay [3] can be described thus: Cytotoxicity against human Hep2 cells assessed as growth inhibition. It is filed as functional. Particulars: HEp-2, read-out: ED50 (the source's name).
The next assay addresses T2, Thymidylate synthase (Lactobacillus casei, UniProt P00469).
T2 sequence (P00469 whole entry): T1 sequence (whole entry)
Briefly: Inhibition of Lactobacillus casei thymidylate synthetase using dUMP as substrate preincubated for 20 mins followed by substrate addition. On the set-up: species or system Lacticaseibacillus casei. In short, it runs like this: (§1)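 Enzyme and inhibitor preincubated 20 min at 30 °C in assay mix with 0.11 M 2-mercaptoethanol, 3 × 10^-4 M tetrahydrofolate, 0.012 M formaldehyde and 0.021 M MgCl2. Reaction started by adding dUMP to 4 × 10^-5 M. Enzyme concentrations were 8 × 10^-9 M for L. casei, 8 × 10^-9 M for E. coli (calculated assuming the L. casei turnover number) and 4 × 10^-9 M for T2. Concentration giving 50% inhibition reported.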

For assay [4], the target named is T1, Thymidylate synthase (Lactobacillus casei). Briefly: Inhibition of Lactobacillus casei thymidylate synthetase using dUMP as substrate at 20 uM preincubated for 20 mins followed by substrate addition relative to control. The settings on record: Lacticaseibacillus casei.
Assay [5] has the same target. Briefly: Inhibition of Lactobacillus casei thymidylate synthetase using dUMP as substrate at 20 uM preincubated for 5 mins followed by substrate addition relative to control. The settings on record: Lacticaseibacillus casei.
Assay [6] has the same target. Briefly: Inhibition of Lactobacillus casei thymidylate synthetase using dUMP as substrate at 20 uM preincubated for 40 mins followed by substrate addition relative to control. Particulars: Lacticaseibacillus casei.
Assay [7] is described as follows: Inhibition of Escherichia coli thymidylate synthetase using dUMP as substrate preincubated for 20 mins followed by substrate addition. In a few lines:
as §1

Assay [8] is described as follows: Inhibition of coliphage T2 thymidylate synthetase using dUMP as substrate preincubated for 20 mins followed by substrate addition. On the set-up: species or system Enterobacteria phage T2. In short, it runs like this: as §1

For the compound `O=c1[nH]c(=O)n([C@H]2C[C@H](O)[C@@H](CCP(=O)(O)O)O2)cc1F`, the inhibition (usually the drop in the measured response relative to a control, in per cent) in assay [1] worked out at 64%; in [2], 0%; in assay [4] it was 75%; in assay [5], 45%; in [6], 85%. Moreover, in [3], the EC50 came out at 45 µM. Further, the 50% inhibitory concentration (IC50) (commonly the midpoint of a concentration-inhibition curve) against Thymidylate synthase came to 7 µM; in assay [7], 0.6 µM; in assay [8], 0.06 µM.
